Screening results deposited in PubChem BioAssay by several laboratories.
DDE Tn6 FP inh: inhibitors of Tn6 peptide binding to human fibrin DD(E). Fibrin DD(E) TRITC-Tn6 fluorescence polarization displacement. 370,000 compounds, 0.21% hits. AID 720509. inhibition, % at 8.3 µM. P02675;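 active = inhibition above a per-campaign cutoff: mean of compounds within control limits plus 3 SD, cut at about 15% in these data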;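 note: 0% = median of all compound wells on the plate and 100% = blocking peptide control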
Target sequence (P02675 whole entry, looked up): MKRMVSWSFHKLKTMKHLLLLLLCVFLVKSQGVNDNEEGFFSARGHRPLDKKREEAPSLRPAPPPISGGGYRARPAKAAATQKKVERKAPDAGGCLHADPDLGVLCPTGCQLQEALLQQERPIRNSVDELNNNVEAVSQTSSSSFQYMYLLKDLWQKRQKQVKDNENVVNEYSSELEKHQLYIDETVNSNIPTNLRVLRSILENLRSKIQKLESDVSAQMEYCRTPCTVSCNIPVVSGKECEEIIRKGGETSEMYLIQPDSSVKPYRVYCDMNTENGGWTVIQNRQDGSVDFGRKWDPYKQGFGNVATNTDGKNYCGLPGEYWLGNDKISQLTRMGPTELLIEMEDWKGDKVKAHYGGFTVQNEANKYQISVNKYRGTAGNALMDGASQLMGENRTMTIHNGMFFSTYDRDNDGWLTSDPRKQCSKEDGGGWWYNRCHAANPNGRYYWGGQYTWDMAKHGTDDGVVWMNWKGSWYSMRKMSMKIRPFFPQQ
DDE Tn7 FP inh: DD(E)-Tn7 binding inhibition, primary FP screen; FP displacement of FITC-Tn7 peptide from fibrin DD(E); 0% = median of compound wells per plate; inhibition, % at 8.3 µM; 370,000 compounds, 0.13% hits;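 active = inhibition above the mean of compounds falling within the control limits plus 3 SD of them, cut at about 14% in these data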;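 note: 0% = plate median of compound wells and 100% = 10 µM Aha-Tn7 peptide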
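Assay system: Fibrin-DD(E) protein isolated from polymerized human fibrin clots; read-out basis: percent inhibition; medium: Tris/NaCl/CaCl2 buffer, pH 7.8; signal: FP measurement; incubation: 10 min plus 3 h, room temperature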
MT1-MMP act inh: inhibitors of human MT1-MMP activation. GFP/RFP ratio change, % at 20 µM. AID 651647. P50281. 360,000 compounds, 0.061% hits. HT1080 RFP-PRO-GFP cells, GFP/RFP ratio fluorescence, overnight; percent of plate control window, DMSO zero;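 active = GFP/RFP ratio change of at least 30% with cell ATP level not reduced by more than half and red fluorescence within 50% of control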
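Compound: 20 µM single dose, 1% DMSO / System: HT1080 RFP-PRO-GFP cells / Controls: DMSO and RFP-L50D-GFP cell wells / Read-out basis: GFP/RFP fluorescence ratio / Schedule: overnight compound exposure at 37 °C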
Neddyl block: inhibitors of human cullin neddylation | P61081+Q13564 | TR-FRET cullin neddylation, biochemical | calls only at 25 µM | 360,000 compounds, 0.58% hits; in the data active = inhibition above about 36%
proKLK7 act: activators of human kallikrein-7 zymogen. purified proKLK7, EDANS-DABCYL substrate fluorescence; 100% is mature enzyme control, 0% vehicle. 370,000 compounds, 0.9% hits. activation, % at 7 µM;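 active = activation above the mean of all tested compounds plus 3 SD, computed per campaign excluding outliers beyond control limits, cut at about 13% in these data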
SKN-1 inh: inhibitors of C. elegans SKN-1 | C. elegans VP596 Pgst-4::GFP/RFP ratio, acrylamide-induced, 24 h | inhibition, % at 21.8 µM | 360,000 compounds, 0.49% hits;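 active = interference check ratio from 0.5 to 1.5 plus GFP to RFP signal ratio inhibition reaching or exceeding a fixed threshold, cut at about 30% in these data, passing the limit was not always enough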
Tn6 DDE ctr: counter-screen hit for Tn6 peptide-fibrin DD(E) binding disruption. inhibition, % at 8.3 µM. 680 compounds, 2% hits. TRITC-Tn6 fluorescence polarization displacement; 0% = median of compound wells, not DMSO. shares compounds with DDE Tn6 FP inh;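 active = inhibition above the mean of test compounds lying between the control limits plus 3 SD of those, cut at about 14% in these data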;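 note: 0% = median of compound wells and 100% = wells with Aha-Tn7 blocking peptide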
DDE Tn6 confirm: DD(E)-Tn6 binding inhibition, FP confirmation; shares compounds with DDE Tn6 FP inh; FP displacement of TRITC-Tn6 peptide from DD(E); 0% = per-plate median of test wells; inhibition, % at 8.3 µM; 680 compounds, 10% hits; AID 720631;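 active = inhibition above the mean of compounds lying within the control limits plus 3 SD, cut at about 16% in these data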;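 note: 100% = high control wells holding a competing inhibitor peptide at 10 µM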
An asterisk follows results filed as active; i = inactive; / = not tested or not shown. Shown are actives, neighbours in structure and some others; about 2.2% of the full set was active somewhere.

SMILES	DDE Tn6 FP inh	DDE Tn7 FP inh	MT1-MMP act inh	Neddyl block	proKLK7 act	SKN-1 inh	Tn6 DDE ctr	DDE Tn6 confirm
CCCCN1CN=C(Nc2nc3ccccc3o2)NC1	13	0	-4	i	0	8	/	/
CCN1C=C(Cc2ccc(F)cc2)C2=C(C1)C(c1ccc(F)cc1)C(C#N)=C(N)O2 (stereo not drawn)	18*	8	-7	i	-1	12	9	9
Cc1ccc(C(=O)N2[C@@H]3CN(C)C(=O)[C@@]2(Cc2ccccc2)[C@H]2C(=O)N(C)C(=O)[C@@H]32)cc1	16*	8	-2	i	0	-2	-3	-3
Cc1cc2ccccc2n1CCNC(=O)c1ccc(S(=O)(=O)N2CCCCC2)cc1	62*	0	24	i	1	53	-4	31*
c1cc(Nc2cccc3nccnc23)c2nccnc2c1	-6	-1	-49	i	-1	23	/	/
COc1ccc(C=NNC(=O)c2cc(-c3ccc(C)c(C)c3)n[nH]2)cc1OCc1ccccc1	16*	-6	/	/	1	/	2	2
CN(c1ccccc1)S(=O)(=O)c1ccc(Cl)c(C(=O)Nc2ccc(-c3nc4ccccc4[nH]3)cc2)c1	39*	11	0	/	-37	8	-1	21*
Cc1ccc(C(=O)Nc2nnc([C@H]3C[C@H](O)[C@@H](CO)O3)s2)cc1	3	-4	0	i	0	3	/	/
COC(=O)C1=C(CS(=O)(=O)c2ccc(OC)cc2)NC(=O)NC1c1ccccc1 (stereo not drawn)	-8	-8	-1	i	0	1	/	/
COc1ccc(-c2cc3ccccc3oc2=O)cc1	-4	0	-1	i	8	27	/	/
Oc1cc2c(cc1O)C1c3ccc(O)c(O)c3OCC1(O)C2 (stereo not drawn)	33*	-4	22	i	12	46	-4	21*
Cc1ccc(C)c(SCC(=O)Nc2ccc(S(=O)(=O)Nc3ncccn3)cc2)c1	8	-1	-5	i	0	0	/	/
Cc1cccc(NC(=O)NCc2ccc3c(c2)cc(C)n3C)c1	46*	-5	46	i	-1	49*	0	9
O=C(c1coc(=O)c(Br)c1)N1CCOCC1	18*	3	3	/	-6	-6	-2	-4
CCCCC[n+]1ccn(-c2nc3ccccc3nc2[N-]S(=O)(=O)c2ccccc2)c1	4	2	2	i	-1	-5	/	/
O=C(COc1ccc2ccccc2c1)NCCc1ccc2c(c1)OCCO2	18*	-1	4	i	0	2	-1	-10
Cc1c(O)ccc2c(-c3ccccc3)cc(=O)oc12	0	0	-27	/	-7	-12	/	/
O=C1c2ccccc2CCC12N=NCC2c1ccc(Cl)cc1 (stereo not drawn)	17*	1	-3	i	0	16	-5	-11
COc1ccccc1NC(=O)/C=C/c1ccc(OC)c(S(=O)(=O)N2CCOCC2)c1	17*	9	-3	i	0	2	3	-2
CCOCCCn1c(=S)[nH]c2cc(C(=O)NCC(OC)OC)ccc2c1=O	16*	-3	3	i	0	-31	-8	-15
CC(=O)Nc1ccc(C=NNC(=O)c2ccc(NS(=O)(=O)c3cccs3)cc2)cc1	0	-8	2	i	1	3	/	/
CCCC(C)NC(=O)c1nc(-c2ccccc2)n(-c2ccccc2)n1 (stereo not drawn)	9	-2	-1	i	0	-10	/	/
O=C(COC(=O)c1cc(-c2cccc3ccccc23)nc2ccccc12)NC1CCS(=O)(=O)C1 (stereo not drawn)	30*	-5	-13	i	3	44	6	20*
O=C(NCCN1CCOCC1)c1cccc(Cl)c1	2	1	16	i	0	-6	/	/
CC(=O)CSc1nc2ccc(Nc3nc(N4CCOCC4)nc(N4CCOCC4)n3)cc2s1	-3	3	-25	i	-1	7	/	/
SMILES	DDE Tn6 FP inh	DDE Tn7 FP inh	MT1-MMP act inh	Neddyl block	proKLK7 act	SKN-1 inh	Tn6 DDE ctr	DDE Tn6 confirm
COC1CCCN(Cc2cn(C)nc2-c2ccc(Oc3ccccc3)cc2)C1 (stereo not drawn)	0	2	-9	i	0	-4	/	/
NC(N)=N/N=C/c1ccccc1OC(F)F	17*	1	3	i	0	12	-1	-1
COc1ccc(Cl)c(Cn2c(NCCCO)nc3c2c(=O)n(C)c(=O)n3C)c1	17*	2	8	i	-1	-15	-4	-4
COC(=O)c1ccc(Cn2c(C)c(C(=O)NCc3cccc(C(F)(F)F)c3)sc2=O)o1	17*	5	4	i	0	-2	5	-3
CCCCNC(=O)CCC(=O)Nc1ccc2nc(N3CCCCC3)cc(C)c2c1	16*	5	3	/	0	8	4	3
COc1ccc(CCNC(=O)CSc2nc(O)c(CCC(C)C)c(=O)[nH]2)cc1OC	-5	-1	-2	i	0	2	/	/
CCCCC1CC(CSc2ncn[nH]2)OC1=O (stereo not drawn)	72*	6	2	i	0	-6	-1	-7
CC(=O)N(c1nc2ccccc2s1)N1C(=O)c2ccccc2C1=O	-9	3	/	/	-1	/	/	/
COc1ccc(NC(=O)C(c2cc3c(cc2[N+](=O)[O-])OCO3)N(C)C)cc1 (stereo not drawn)	15*	-9	3	i	0	2	-3	-6
COc1ccc2nc(C)cc(C(=O)O)c2c1	4	-3	0	/	5	23	/	/
COc1cc2c(cc1OC)/C(=C/C(=O)c1ccccc1)NCC2	-6	-3	-3	i	-2	-15	/	/
Cc1ccc(NC(=O)C(OC(=O)c2ccc(NC(N)=O)cc2)c2ccccc2)cc1Cl (stereo not drawn)	34*	0	0	i	0	9	1	-1
Cc1cc(-c2ccccc2)c2c3c(cn2n1)c(=O)n(C)c(=O)n3C	-5	3	-2	i	0	15	/	/
COc1ccc(CCCc2nnc(SCC(=O)Nc3cc(C)c(C)cc3Br)o2)cc1	-1	-4	2	i	0	1	/	/
NC[C@H]1O[C@H](O[C@H]2[C@H](O)[C@@H](O[C@H]3O[C@H](CO)[C@@H](O)[C@H](N)[C@H]3O)[C@H](N)C[C@@H]2N)[C@H](N)C[C@@H]1O	/	/	1	i	/	0	/	/
